25 compounds from PubChem BioAssay AID685 (PCMD, 2007) can be followed below.

The assay can be described thus: yeast growth toxicity, wild-type and mutant, primary screen, cytotoxicity control for eIF2B function restoration project, wild-type and eIF2Bepsilon R284H mutant, A595 (AID 685).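 Note: 0% = untreated cell controls and 100% = YPD media blanks without cells.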 As to conditions: A595 turbidity, 16 h, stronger effect = higher value, screened at 25 µM (by protocol). Put shortly:
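System – wild-type and eIF2Bepsilon-R284H mutant S. cerevisiae, screened separately · Measured by – absorbance at 595 nm (turbidity) · Timing – 16 h compound exposure during growth at 30 °C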

Setting [1] is: S. cerevisiae eIF2Bepsilon-R284H mutant growth.

Each structure is given as a SMILES string. Hit rate of the full screen: of about 30,000 compounds, about 80 (0.3%) were called active.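 Rule for the calls: active = mutant and wild-type yeast strains alike exhibit over 30% growth inhibition; inconclusive = a strain exceeds 50% while the second remains under 30%; inactive = the rest.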 This excerpt belongs to a sample that is enriched for actives.

Consider `CCOC(=O)C1C(=O)NCC1c1ccccc1` (stereo not given), for which the growth inhibition reads like this: under setting [1], 22.1%; (S. cerevisiae wild-type growth) 11.5% (inactive).

Turning to `Nc1c(C(=O)NCc2ccccc2)sc2nc3c(cc12)C(=O)CCC3`, the growth inhibition under setting [1] worked out at 0% and the growth inhibition (S. cerevisiae wild-type growth) was -16.4% (inactive).

As to `N/C(=N\OC(=O)Nc1ccc(Cl)c(Cl)c1)c1ncc(C(F)(F)F)cc1Cl`, the growth inhibition by setting is: under setting [1], 30.3%; (S. cerevisiae wild-type growth) 35.2% (active).

Take `CCN1CCCC1Cn1cnc2c([nH]c3cc(OC)ccc32)c1=O` (stereo not given): the growth inhibition is, setting by setting: under setting [1], 8.7%; (S. cerevisiae wild-type growth) 10% (inactive).

With `COc1ccc(CN2CCCCC2C)cc1OC` (stereo not given), the growth inhibition is, setting by setting: under setting [1], 12.5%; (S. cerevisiae wild-type growth) 8.46% (inactive).

Take `CCCCN1C(=O)/C(=C2/C=CC=CN2C)SC1=S`: the growth inhibition runs as follows: under setting [1], 18.9%; (S. cerevisiae wild-type growth) 21.5% (inactive).

Turning to `CC(C)CC(=O)Nc1cc(C(F)(F)F)ccc1N1CCOCC1`, the growth inhibition is 10.5% under setting [1] and 18.6% (inactive) (S. cerevisiae wild-type growth).

Turning to `COc1ccccc1NC(=O)C1CCCN(c2cc(C)nc3ncnn23)C1` (stereo not given), the growth inhibition under setting [1] came out at -7.89% and the growth inhibition (S. cerevisiae wild-type growth) is 2.42% (inactive).

As to `CC(=O)Nc1ccccc1OC(=O)N1CCOCC1`, the growth inhibition runs as follows: under setting [1], 2.94%; (S. cerevisiae wild-type growth) 27.7% (inactive).

As for `CCCCNC(=O)OC(C)CNC(=O)OC` (stereo not given), the growth inhibition under setting [1] was 15% and the growth inhibition (S. cerevisiae wild-type growth) was 15.4% (inactive).

As for `C/C(=N\NC(=O)c1nc(C)cc(C)n1)c1ccccc1`, the growth inhibition under setting [1] is 24.3% and the growth inhibition (S. cerevisiae wild-type growth) is 15.2% (inactive).

Regarding `O=C(O)c1cc2ccccc2c(=O)s1`, the growth inhibition is, setting by setting: under setting [1], -9.52%; (S. cerevisiae wild-type growth) 17.3% (inactive).

Take `Cc1ccccc1-c1nnc(SCC(=O)NCc2ccc3c(c2)OCO3)n1C`: the growth inhibition was 8.14% under setting [1] and 13.1% (inactive) (S. cerevisiae wild-type growth).

Regarding `CCN(c1ccccc1)S(=O)(=O)c1ccc(C(=O)Nc2nccs2)cc1`, the growth inhibition under setting [1] turned out to be 0% and the growth inhibition (S. cerevisiae wild-type growth) was 18.7% (inactive).

Regarding `CCOC(=O)N1CCN(C(=O)COc2ccc(Br)cc2)CC1`, the growth inhibition reads like this: under setting [1], 0%; (S. cerevisiae wild-type growth) 10.3% (inactive).

For `Cc1ccc(OCC(=O)Nn2cnc3ccccc32)cc1`, the growth inhibition is, setting by setting: under setting [1], -33.3%; (S. cerevisiae wild-type growth) -14% (inactive).

In the case of `Cc1cccc(S(=O)(=O)CC(=O)Nc2nc(-c3ccccc3)cs2)c1`, the growth inhibition was 10% under setting [1] and 3.33% (inactive) (S. cerevisiae wild-type growth).

Consider `COc1ccc(CCNC(=O)CN(c2ccccc2)S(C)(=O)=O)cc1OC`, for which the growth inhibition is, setting by setting: under setting [1], 12.8%; (S. cerevisiae wild-type growth) 18.3% (inactive).

In the case of `CCOC(=O)CSc1nc2ccc(C)cc2[nH]1`, the growth inhibition is, setting by setting: under setting [1], 0%; (S. cerevisiae wild-type growth) -5.43% (inactive).

Turning to `CCOCCOCCC(C(=O)O)P(=O)(c1ccccc1)c1ccccc1` (stereo not given), the growth inhibition under setting [1] is 16.7% and the growth inhibition (S. cerevisiae wild-type growth) was 13.8% (inactive).

Turning to `COC(=O)COc1ccc(S(=O)(=O)N2CCOCC2)cc1`, the growth inhibition under setting [1] was determined as 0% and the growth inhibition (S. cerevisiae wild-type growth) was -24.2% (inactive).

`N#Cc1c(/N=C/N2CCCC2)oc(-c2ccccc2)c1-c1ccccc1`: the growth inhibition is, setting by setting: under setting [1], 7.69%; (S. cerevisiae wild-type growth) -15.7% (inactive).

As for `C=C(C)CSc1nnc(-c2ccc(C)cc2)n1N`, the growth inhibition is, setting by setting: under setting [1], 10.3%; (S. cerevisiae wild-type growth) -3.2% (inactive).

For `Cc1ccc(S(=O)(=O)Oc2ccc(/C=N/NC(=O)c3c(Cl)cnn3C)cc2)cc1`, the growth inhibition under setting [1] turned out to be 0% and the growth inhibition (S. cerevisiae wild-type growth) is 11.2% (inactive).

Consider `OC(CNCC1CCCO1)Cn1c2ccc(Br)cc2c2cc(Br)ccc21` (stereo not given), for which the growth inhibition by setting is: under setting [1], 100%; (S. cerevisiae wild-type growth) 86.7% (active).
